{"source": "ChEMBL document CHEMBL4334458", "about": "“Design, synthesis and antibacterial evaluation of novel 15-membered 11a-azahomoclarithromycin derivatives with the 1, 2, 3-triazole side chain” (Eur J Med Chem, 2019)", "key": {"Streptococcus pneumoniae [1]": {"test_system": "Streptococcus pneumoniae", "assay": "Antibacterial activity against erythromycin-resistant Streptococcus pneumoniae B1 expressing the ermB incubated for 24 hrs by broth dilution method", "assay_type": "functional"}, "Staphylococcus aureus [2]": {"test_system": "Staphylococcus aureus", "assay": "Bactericidal activity against erythromycin-susceptible Staphylococcus aureus ATCC 25923 incubated for 24 hrs followed by re-plating on tryptic soy agar plates for 24 hrs by broth microdilution assay", "assay_type": "functional", "conditions": "ATCC 25923, 24 h", "outline": "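Built on the broth microdilution MIC set-up (CAMH, 24 h, 37 °C). After 24 h, contents of clear wells were plated on tryptic soy agar and incubated 24 h at 37 °C. MBC was taken as the lowest concentration giving no colonies.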"}, "MCF7": {"test_system": "MCF7", "assay": "Cytotoxicity against human MCF7 cells assessed as viable cells up to 32 ug/ml incubated for 24 hrs by MTT assay", "assay_type": "cell-based", "conditions": "mcf7, 24 h", "outline": "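MCF-7 cells were seeded at 10^4 cells/well and allowed to settle overnight. Compound was added for 24 h, with CAM as control and DMSO as vehicle control. MTT (5 mg/mL stock) was then added for 4 h at 37 °C, formazan dissolved in DMSO for 10 min, and absorbance read at 570 nm. Read-out was percent viable cells.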"}, "Streptococcus pyogenes [3]": {"test_system": "Streptococcus pyogenes", "assay": "Antibacterial activity against erythromycin-susceptible Streptococcus pyogenes 1 clinical isolate incubated for 24 hrs by broth dilution method", "assay_type": "functional", "outline": "(§1)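 CLSI broth microdilution in cation-adjusted Mueller-Hinton broth. Twofold dilutions spanned 0.25–128 or 0.5–256 µg/mL, with CAM and AZM as controls. Log-phase bacteria were added and incubated 24 h at 37 °C. MIC was read by turbidity as the concentration of the last clear well.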"}, "Bacillus subtilis": {"test_system": "Bacillus subtilis", "assay": "Antibacterial activity against penicillin-susceptible Bacillus subtilis ATCC 9372 incubated for 24 hrs by broth dilution method", "assay_type": "functional", "conditions": "ATCC 9372, 24 h", "outline": "as §1"}, "Staphylococcus aureus [4]": {"test_system": "Staphylococcus aureus", "assay": "Ratio of MBC to MIC for erythromycin-susceptible Staphylococcus aureus ATCC 25923", "assay_type": "functional"}, "Staphylococcus aureus [5]": {"test_system": "Staphylococcus aureus", "assay": "Antibacterial activity against penicillin-resistant Staphylococcus aureus ATCC 31007 incubated for 24 hrs by broth dilution method", "assay_type": "functional", "conditions": "ATCC 31007, 24 h"}, "Staphylococcus aureus [6]": {"test_system": "Staphylococcus aureus", "assay": "Antibacterial activity against methicillin-resistant Staphylococcus aureus ATCC 43300 incubated for 24 hrs by broth dilution method", "assay_type": "functional", "conditions": "ATCC 43300, 24 h"}, "Streptococcus pneumoniae [7]": {"test_system": "Streptococcus pneumoniae", "assay": "Antibacterial activity against erythromycin-resistant Streptococcus pneumoniae AB11 expressing the ermB and mefA incubated for 24 hrs by broth dilution method", "assay_type": "functional"}, "Staphylococcus aureus [8]": {"test_system": "Staphylococcus aureus", "assay": "Antibacterial activity against erythromycin-susceptible Staphylococcus aureus ATCC 25923 incubated for 24 hrs by broth dilution method", "assay_type": "functional", "conditions": "ATCC 25923, 24 h", "outline": "as §1"}, "Escherichia coli": {"test_system": "Escherichia coli", "assay": "Antibacterial activity against penicillin-susceptible Escherichia coli ATCC 25922 incubated for 24 hrs by broth dilution method", "assay_type": "functional", "conditions": "ATCC 25922, 24 h", "outline": "as §1"}, "Streptococcus pyogenes [9]": {"test_system": "Streptococcus pyogenes", "assay": "Antibacterial activity against erythromycin-resistant Streptococcus pyogenes 2 clinical isolate incubated for 24 hrs by broth dilution method", "assay_type": "functional"}, "Pseudomonas aeruginosa": {"test_system": "Pseudomonas aeruginosa", "assay": "Antibacterial activity against penicillin-susceptible Pseudomonas aeruginosa ATCC 27853 incubated for 24 hrs by broth dilution method", "assay_type": "functional", "conditions": "ATCC 27853, 24 h", "outline": "as §1"}}}
{"molecule": "CO[C@]1(C)C[C@@H](C)[C@H](O)[C@H](C)CN(C)C[C@H](COCc2cn(-c3ccccn3)nn2)OC(=O)[C@H](C)[C@@H](O[C@H]2C[C@@](C)(OC)[C@@H](O)[C@H](C)O2)[C@H](C)[C@H]1O[C@@H]1O[C@H](C)C[C@H](N(C)C)[C@H]1O", "values": [{"measurement": "MIC", "setting": "Streptococcus pneumoniae [1]", "value": "> 256", "unit": "µg/mL"}, {"measurement": "MBC", "setting": "Staphylococcus aureus [2]", "value": "> 128", "unit": "µg/mL"}, {"measurement": "Activity", "setting": "MCF7", "value": "Non-Toxic"}, {"measurement": "MIC", "setting": "Streptococcus pyogenes [3]", "value": 0.5, "unit": "µg/mL"}, {"measurement": "MIC", "setting": "Bacillus subtilis", "value": "≤ 0.25", "unit": "µg/mL"}, {"measurement": "Ratio", "setting": "Staphylococcus aureus [4]", "value": ">512"}, {"measurement": "MIC", "setting": "Staphylococcus aureus [5]", "value": "> 256", "unit": "µg/mL"}, {"measurement": "MIC", "setting": "Staphylococcus aureus [6]", "value": "> 256", "unit": "µg/mL"}, {"measurement": "MIC", "setting": "Streptococcus pneumoniae [7]", "value": 128, "unit": "µg/mL"}, {"measurement": "MIC", "setting": "Staphylococcus aureus [8]", "value": "≤ 0.25", "unit": "µg/mL"}, {"measurement": "MIC", "setting": "Escherichia coli", "value": 64, "unit": "µg/mL"}, {"measurement": "MIC", "setting": "Streptococcus pyogenes [9]", "value": 128, "unit": "µg/mL"}, {"measurement": "MIC", "setting": "Pseudomonas aeruginosa", "value": 16, "unit": "µg/mL"}]}
